Measured values collected from several papers.
Lines come from different studies, so protocols differ.
Medium: Caco-2

SMILES	conditions	Papp A→B [×10⁻⁶ cm/s]
N=C(N)NCCCNC(=O)[C@@H]1CCCCN1C(=O)[C@@H](CC1CCCCC1)NCC(=O)O	5 µM, 2 h	0.05
Oc1cc(O)c2c(c1)O[C@H](c1ccc(O)c(O)c1)[C@@H](O)C2	100 µg/mL, 2 h	11.7
N#Cc1ccc(C[C@H](Nc2nnc(-c3ccc(F)cc3)o2)C(=O)N2CCc3ccccc32)cc1	100 µM, 2 h	62.9
COCC(=O)OCc1cc2[nH]c(=S)n(Cc3cccnc3)c(=O)c2cc1Cl	10 µM, 90 min, pH 7.4	0.2
CN/C(=N/CCSCc1nc[nH]c1C)NC#N	5 µM, 2 h	0.55
O=c1c2cc(Cl)c(CO)cc2[nH]c(=S)n1Cc1cccnc1	10 µM, 90 min, pH 7.4	12.3
Cc1ncc(Cl)cc1NCc1ccc(C(=O)N[C@@H](CC2CCCC2)C(=O)NC2CC2)s1	5 µM, 2 h, pH 7.4	0.22
COc1ccc(-c2cc(=O)c3c(O)cc(O[C@@H]4O[C@H](CO[C@@H]5O[C@@H](C)[C@H](O)[C@@H](O)[C@H]5O)[C@@H](O)[C@H](O)[C@H]4O)cc3o2)cc1O	100 µg/mL, 2 h	45.2
CN(C)CC(=O)OCc1cc2[nH]c(=S)n(Cc3cccnc3)c(=O)c2cc1Cl	10 µM, 90 min, pH 7.4	42.5
NCCOCC(=O)N1CCC[C@H](C(=O)NCc2nc(-c3ccc(C(F)(F)F)cc3)cs2)C1	pH 7.4	0.1
Nc1nc2c(ncn2COCCO)c(=O)[nH]1	5 µM, 2 h	0.18
COCC(=O)N1CCC[C@H](C(=O)NCc2nc(-c3ccc(C#N)cc3)cs2)C1	pH 7.4	24
CC(C)NCC(O)COc1cccc2ccccc12 (stereo not drawn)	10 µM, 2 h	29.7
C[C@@H]1O[C@@H](O[C@H]2[C@H](Oc3cc(O)c4c(c3)O[C@H](c3ccc(O)cc3)CC4=O)O[C@H](CO)[C@@H](O)[C@@H]2O)[C@H](O)[C@H](O)[C@H]1O	100 µg/mL, 2 h	21
CC[C@]1(O)C[C@@H]2CN(CCc3c([nH]c4ccccc34)[C@@](C(=O)OC)(c3cc4c(cc3OC)N(C)[C@H]3[C@@](O)(C(=O)OC)[C@H](OC(C)=O)[C@]5(CC)C=CCN6CC[C@]43[C@@H]65)C2)C1	10 µM, 2 h	1.69
CCN1CCCC1CNC(=O)c1cc(S(N)(=O)=O)ccc1OC (stereo not drawn)	5 µM, 2 h	0.16
N#Cc1ccc(C[C@H](NC(=O)c2cc3cc(F)ccc3[nH]2)C(=O)N2CCc3ccccc32)cc1	100 µM, 2 h	1.2
CNS(=O)(=O)Cc1ccc2[nH]cc(CCN(C)C)c2c1	5 µM, 2 h	0.36

SMILES	conditions	Papp A→B [×10⁻⁶ cm/s]
O=c1cc(-c2ccc(O)cc2)oc2c([C@@H]3O[C@H](CO)[C@@H](O)[C@H](O)[C@H]3O)c(O)cc(O)c12	100 µg/mL	0.316
O=c1cc(-c2ccc(O)c(O)c2)oc2cc(O)cc(O)c12	100 µg/mL, 2 h	7.1
C=CC(=O)NC1CCN(c2ncc3ncnc(Nc4ccc(Oc5ccc6c(c5)ncn6C)c(C)c4)c3n2)CC1	–	~6.8
COc1ccc(CCC(=O)c2c(O)cc(O[C@@H]3O[C@H](CO)[C@@H](O)[C@H](O)[C@H]3O[C@@H]3O[C@@H](C)[C@H](O)[C@@H](O)[C@H]3O)cc2O)cc1O	100 µg/mL, 2 h	17
O=C(N[C@@H](c1ccccc1)[C@H]1CCCN1)C1=CN(c2ncnc3[nH]ccc23)CCS1	10 µM, pH 6.5	< 0.3
CCOCC(=O)N1CCC[C@H](C(=O)NCc2nc(-c3ccc(C)nc3)cs2)C1	pH 7.4	15
O=c1c(O[C@@H]2O[C@H](CO)[C@H](O)[C@H](O)[C@H]2O)c(-c2ccc(O)c(O)c2)oc2cc(O)cc(O)c12	200 µg/mL	0.349
O=c1c2cc(Cl)ccc2[nH]c(=S)n1Cc1ccc(-c2nnn[nH]2)nc1	10 µM, 90 min, pH 7.4	< 0.51
COc1ccc(-c2coc3cc(O)cc(O)c3c2=O)cc1	100 µg/mL, 2 h	20.4
O=c1c2cc(Cl)ccc2[nH]c(=S)n1Cc1cccnc1	10 µM, 90 min, pH 7.4	17.7
N[C@@H](COCC(=O)N1CCC[C@H](C(=O)NCc2nc(-c3ccc(C(F)(F)F)cc3)cs2)C1)c1ccccc1	pH 7.4	8.5
CCCCCCOC(=O)NC(=N)c1ccc(NCc2nc3cc(C(=O)N(CCC(=O)OCC)c4ccccn4)ccc3n2C)cc1	5 µM, 2 h	0.0021
O=C(NCc1nc(-c2ccc(C(F)(F)F)cc2)cs1)[C@H]1CCCN(C(=O)COCCN2CCCC2)C1	pH 7.4	1.8
O=c1cc(-c2ccccc2)oc2cc(O)c(O)c(O)c12	100 µg/mL, 2 h	9.23
C[C@@H]1O[C@@H](OC[C@H]2O[C@@H](Oc3c(-c4ccc(O)c(O)c4)oc4cc(O)cc(O)c4c3=O)[C@H](O)[C@@H](O)[C@@H]2O)[C@H](O)[C@H](O)[C@H]1O	200 µg/mL	0.293
N#Cc1ccc(C[C@H](Nc2c(Nc3ccc(Br)cc3)c(=O)c2=O)C(=O)N2CCc3ccccc32)cc1	100 µM, 2 h	2
COc1ccc(-c2coc3cc(O)ccc3c2=O)cc1	100 µg/mL, 2 h	4.66
COCC(=O)N1CCC[C@H](C(=O)NCc2nc(-c3ccccc3)cs2)C1	pH 7.4	52
